Screens (PubChem)
This is a sample that favours compounds with a hit; in the whole collection about 3.1% have one here.
aDG glyco act – activators of alpha-DG glycosylation, primary screen, uHTS, Pro5-aDG cells, AlphaScreen; alpha-DG glycosylation AlphaScreen (IIH6); 0% Pro5, 100% B10-LARGE cell signal; activation, % at 10 µM; actives 0.22% (n = 360,000); AID 624168, 2012;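 active means activation of at least 8% versus controls, or a plate z-score of at least 8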;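 further: Pro5 are CHO cells carrying HIG-tagged alpha-DG that lacks glycosylation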
MPTP inh – mitochondrial permeability transition pore inhibitors, primary screen, biochemical, isolated mouse mitochondria, absorbance | Ca2+ swelling absorbance, 30 min | inhibition, % at 10 µM | actives 1.4% (n = 360,000);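 active means inhibition of 50% or more, scaled per plate between neutral and stimulator controls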
Hep lipid drop – inhibitors of hepatocyte lipid droplet formation, primary screen, imaging, high-throughput imaging, BODIPY stain; AML12 mouse hepatocytes, oleate lipid droplets; actives 0.4% (n = 240,000); inhibition, % at 6.5 µM;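 active means lipid droplet intensity inhibited by at least 50%, with more than 500 cells counted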
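Assay system: AML12 hepatocytes (mouse) / Also added: 100 µM oleic acid challenge / Times: overnight treatment with compound plus oleate / Detection: high-content imaging of BODIPY-stained droplets and DAPI nuclei / Evaluation: % inhibition of lipid droplet signal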
ADAM17 inh – ADAM17 inhibitors, primary screen, biochemical, QFRET. inhibition, % at 6.95 µM. actives 0.83% (n = 370,000). AID 720648, 2013. recombinant ADAM17, EDANS/DABCYL FRET peptide cleavage;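 active means inhibition above the mean of compounds lying between control limits plus 3 SD, set per campaign, cut at about 8.5% in these data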
Target sequence (P78536 215-824 limits assumed): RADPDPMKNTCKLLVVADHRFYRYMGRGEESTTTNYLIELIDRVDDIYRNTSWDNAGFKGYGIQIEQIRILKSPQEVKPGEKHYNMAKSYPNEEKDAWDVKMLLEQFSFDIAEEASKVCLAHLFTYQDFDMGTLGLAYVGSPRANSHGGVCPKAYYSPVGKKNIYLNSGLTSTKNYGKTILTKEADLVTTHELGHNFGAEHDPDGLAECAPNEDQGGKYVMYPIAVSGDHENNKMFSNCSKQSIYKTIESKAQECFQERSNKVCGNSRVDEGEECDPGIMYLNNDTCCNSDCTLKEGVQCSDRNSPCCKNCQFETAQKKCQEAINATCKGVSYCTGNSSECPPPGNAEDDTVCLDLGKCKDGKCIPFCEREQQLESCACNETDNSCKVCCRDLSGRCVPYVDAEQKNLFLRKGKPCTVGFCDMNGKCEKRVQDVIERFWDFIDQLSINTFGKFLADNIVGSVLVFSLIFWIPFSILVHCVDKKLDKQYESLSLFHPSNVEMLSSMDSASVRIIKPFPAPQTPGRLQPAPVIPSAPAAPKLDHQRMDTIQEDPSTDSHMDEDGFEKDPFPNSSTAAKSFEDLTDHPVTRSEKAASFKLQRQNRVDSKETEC
V-ATPase pHluor – regulators of yeast V-ATPase proton pumping, primary screen, pHLuorin cytosolic pH fluorescence | AID 504577, 2011 | response, % at 10 µM | S. cerevisiae | actives 0.37% (n = 350,000); in the data active means response mostly above about 7.3%, no sharp cut-off; inactive means mostly below about 5.4%; further: actives read high
ADAM10 inh – human ADAM10 inhibitors, primary screen, biochemical, QFRET, HTS; recombinant ADAM10, EDANS/DABCYL FRET peptide cleavage, 3 h; inhibition, % at 7 µM; actives 0.62% (n = 370,000); AID 720582, 2013;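 active means inhibition above a per-campaign cutoff equal to the mean of compounds falling between control-based bounds plus 3 SD, cut at about 20% in these data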
ADAM10 ctr – ADAM10 inhibitors, counter-screen for ADAM17 exosite inhibitor project, biochemical, FRET, human ADAM10 | shares compounds with ADAM17 inh | recombinant ADAM10, EDANS/DABCYL FRET peptide cleavage, 3 h | inhibition, % at 6.95 µM | actives 47% (n = 2,900);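 active means mean inhibition over the triplicate runs exceeds the activity threshold set in the earlier primary screen, cut at about 20% in these data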
ADAM17 confirm – ADAM17 inhibitors, hit retest, confirmation, biochemical, QFRET peptide cleavage; recombinant ADAM17, EDANS/DABCYL QFRET peptide cleavage; inhibition, % at 6.95 µM; shares compounds with ADAM17 inh; actives 65% (n = 2,900);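 active means mean inhibition across replicates above the hit cutoff set in the primary screen, cut at about 8.5% in these data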
Large screens that a line does not name were inactive (follow-up assays come after a bar, where shown).

COc1ccc(C2c3[nH]c4ccccc4c3CCN2C(=O)c2ccc(=O)n(C)n2)c(F)c1 (stereo unspecified)	none
OC1(c2ccccc2)CC(c2ccccc2)c2ccccc2O1 (stereo unspecified)	ADAM17 inh 9.2 (no result: Hep lipid drop) | ADAM10 ctr 30 | ADAM17 confirm 16
CC1=CC2=NC(=O)/C(=C\c3cccn3CCOc3cccc(C)c3)C(=N)N2O1	ADAM17 inh 8.7 | ADAM10 ctr inactive | ADAM17 confirm inactive
Cc1cc(C(=O)Cn2nnc(-c3ccc(Cl)cc3)n2)c(C)n1CC1CCCO1 (stereo unspecified)	ADAM17 inh 9.0 (no result: Hep lipid drop) | ADAM10 ctr inactive | ADAM17 confirm 9.6
O=C1[C@H]2[C@@H](c3ccc(C(F)(F)F)cc3)N[C@]3(CCCN(Cc4ccc(F)cc4)C3=O)[C@H]2C(=O)N1Cc1ccccc1	ADAM17 inh 8.9 (no result: Hep lipid drop) | ADAM10 ctr 24 | ADAM17 confirm 13
CCCn1c(O)c(N=NC(=O)CNC(=O)Cc2ccc(OC)cc2)c2ccccc21	ADAM17 inh 9.7 | ADAM10 ctr inactive | ADAM17 confirm inactive
CCOC(=O)[C@]12CCCCC/C=C\1N(Cc1ccc(OC)cc1)C(=O)[C@H]2CC(=O)N1CCN(C(=O)c2ccco2)CC1	none (no result: aDG glyco act, MPTP inh, Hep lipid drop, V-ATPase pHluor)
CCOc1ccc2noc3c2c1C(=O)c1ccccc1-3	none
CC(C)(C)c1ccc(-c2nnc(SCC(=O)Nc3ccccc3-c3ccccc3)n2Cc2ccco2)cc1	ADAM17 inh 11 (no result: aDG glyco act, MPTP inh, Hep lipid drop, V-ATPase pHluor) | ADAM10 ctr 20 | ADAM17 confirm 17
C[C@@H]1N[C@H]2N(C1=O)c1ccccc1[C@@]21C[C@@H]2C(=O)N[C@](C)(O1)c1nc3ccccc3c(=O)n12	none (no result: aDG glyco act, MPTP inh, Hep lipid drop, V-ATPase pHluor)
CCn1c2ccccc2c2cc(NC(=O)CSc3nnnn3-c3ccccc3)ccc21	none
O=C(N/N=C/c1cccnc1)c1ccc(S(=O)(=O)N2CCCCCC2)cc1	none
COc1ccc(CCN(C(=S)Nc2ccccc2)C2CC(=O)N(c3ccccc3)C2=O)cc1 (stereo unspecified)	none (no result: Hep lipid drop)
CC(C)C[C@@H]1COc2cccc(N3CCSCC3)c2S(=O)(=O)N1C	none (no result: aDG glyco act, MPTP inh, Hep lipid drop, V-ATPase pHluor)
CC1Sc2ccc(S(=O)(=O)CCC(=O)Nc3ccccc3Cl)cc2NC1=O (stereo unspecified)	ADAM17 inh 9.3 | ADAM10 ctr inactive | ADAM17 confirm inactive
COCCCNC(=O)C[C@H]1C[C@@]2(C(=O)OC)C(=C[C@H](C3CCCC3)O[C@@H]2C)N(Cc2cccc3ccccc23)C1=O	none (no result: aDG glyco act, MPTP inh, Hep lipid drop, V-ATPase pHluor)
CCOc1ccc(-n2c(SCC(=O)Nc3ccccc3-c3ccccc3)nnc2-c2ccccc2)cc1	ADAM17 inh 9.6 (no result: aDG glyco act, MPTP inh, Hep lipid drop, V-ATPase pHluor) | ADAM10 ctr 38 | ADAM17 confirm 20
C=CCn1c(N(C)C)nc2c1c(=O)[nH]c(=O)n2C	ADAM17 inh 9.8 | ADAM10 ctr inactive | ADAM17 confirm inactive
COC(=O)[C@]12C[C@H](CC(=O)NCc3ccc(C)o3)C(=O)N(Cc3ccco3)C1=C[C@H](C(C)C)O[C@@H]2C1CC1	none (no result: aDG glyco act, MPTP inh, Hep lipid drop, V-ATPase pHluor)
Nc1ccc(N=Nc2ccccc2)c2cccnc12	ADAM17 inh 9.5 | ADAM10 ctr 25 | ADAM17 confirm 14
COc1ccc(S[C@]2(C(=O)N(C)C)CC(=O)N(C(=O)CCc3ccccc3)[C@@H]2c2ccc(OC)cc2)cc1	ADAM17 inh 10 (no result: aDG glyco act, MPTP inh, Hep lipid drop, V-ATPase pHluor) | ADAM10 ctr inactive | ADAM17 confirm 9.8
CC(C)(C)c1cc(C(=O)N2CCc3ccccc3C2)ccn1	none
CN(C)S(=O)(=O)c1ccc(S(=O)(=O)Nc2ccc3c(c2)oc2ccccc23)cc1	ADAM17 inh 9.2 | ADAM10 ctr 34.4 | ADAM17 confirm 17.0
CCOCC(=O)Nc1cc(S(=O)(=O)N2CCOCC2)ccc1N1CCCCC1	none
CCCC1CCC2(CCCN2CCOC(=S)Nc2ccccc2OC)CC1 (stereo unspecified)	none (no result: aDG glyco act, MPTP inh, Hep lipid drop, V-ATPase pHluor)
COC(=O)[C@]12C[C@H](CC(=O)NCC3CCCCC3)C(=O)N(CCC3=CCCCC3)C1=C[C@H](C1CCCC1)O[C@@H]2C	none (no result: aDG glyco act, MPTP inh, Hep lipid drop, V-ATPase pHluor)
Cc1nn(-c2ccccc2)c2c1C(c1ccc([N+](=O)[O-])cc1)N1C(=N2)C(=O)Nc2ccccc21 (stereo unspecified)	none
C#CCN(C[C@H]1[C@H](OC(=O)Nc2cccs2)[C@H](OC(=O)Nc2cccs2)CN(C(=O)OC(C)C)N1C(=O)OC(C)C)S(=O)(=O)c1ccc(C)cc1	ADAM17 inh 12 (no result: aDG glyco act, MPTP inh, Hep lipid drop, V-ATPase pHluor) | ADAM10 ctr 33 | ADAM17 confirm 19
Cc1ccc(-n2cc(CNCCn3nc(C)cc3C)c(-c3ccc(F)cc3)n2)cc1	none
CC(=O)Oc1ccc(N2C(=O)C3C4C=CC(O4)C3C2=O)cc1 (stereo unspecified)	ADAM17 inh 9.8 (no result: Hep lipid drop) | ADAM10 ctr inactive | ADAM17 confirm 16.7
COc1cc(-c2coc3c(C(=O)NCc4cccc(Cl)c4)cccc23)ccc1O	ADAM17 inh 8.6 (no result: Hep lipid drop, V-ATPase pHluor) | ADAM10 ctr 27.5 | ADAM17 confirm 12.6
Nn1c(SCC(=O)Nc2ccccc2-c2ccccc2)nnc1-c1cc(-c2ccccc2)n[nH]1	none (no result: aDG glyco act, MPTP inh, Hep lipid drop, V-ATPase pHluor)
CSCCC(NS(=O)(=O)c1cccc(C(F)(F)F)c1)C(=O)N(C)CCOc1ccc(Cl)cc1 (stereo unspecified)	ADAM17 inh 10.7 (no result: Hep lipid drop) | ADAM10 ctr 41.1 | ADAM17 confirm 20.7
COc1ccccc1CCn1cnc(-c2ccccc2)c1CC(C)C	ADAM17 inh 8.7 (no result: aDG glyco act, MPTP inh, Hep lipid drop, V-ATPase pHluor) | ADAM10 ctr inactive | ADAM17 confirm 9.1
COc1ccc(Oc2c(Cl)cnn(-c3cc(C)cc(C)c3)c2=O)cc1	none (no result: aDG glyco act, MPTP inh, Hep lipid drop, V-ATPase pHluor)
CCc1ccccc1NC(=O)[C@@H]1CCCN1S(=O)(=O)c1cccc2cccnc12	none (no result: aDG glyco act, MPTP inh, Hep lipid drop, V-ATPase pHluor)
COC(=O)C1=C(C)N(Cc2ccc(C(F)(F)F)cc2)C(=NCc2ccc3c(c2)OCO3)NC1c1ccccc1 (stereo unspecified)	ADAM17 inh 9.6 (no result: aDG glyco act, MPTP inh, Hep lipid drop, V-ATPase pHluor) | ADAM10 ctr inactive | ADAM17 confirm inactive
COc1ccc(-c2csc(NC(=O)COc3ccc(N(C)S(=O)(=O)c4ccc(C)cc4)cc3)n2)cc1	ADAM17 inh 9.9 | ADAM10 ctr inactive | ADAM17 confirm inactive
N#C/C(=C/c1ccc(N2CCCCC2)o1)C(=O)Nc1ccc(Cl)cc1	none
CCCOc1cccc(-c2nn(-c3ccccc3)cc2/C=C(\C#N)C(=O)NCCCn2ccnc2)c1	none
